Measurements reported in ChEMBL document CHEMBL4513216, “Probing the Open Global Health Chemical Diversity Library for Multistage-Active Starting Points for Next-Generation Antimalarials” (ACS Infect Dis, 2020).

Experiment: Toxicity liver stage against HepG2, at 10uM
Assay type: cell-based
Set-up: test concentration 10 uM, cell line HepG2-A16-CD81EGFP
Details: human, HepG2-A16-CD81EGFP cells; read-out: INHIBITION
Procedure, shortened: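 Uninfected HepG2-A16-CD81EGFP cells, 3 × 10^3 per well, 1536-well, plated on prespotted compound at 10 μM final, parasite-free screening media added to match infected plates; puromycin 10 μM positive, DMSO 0.5% negative; run in parallel with 48 h PbLuc assay at 37 °C, 5% CO2; viability by CellTiter-Glo luminescence, normalized to controls.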

SMILES | cytotoxicity at 10 µM [%]
O=C(c1ccc(C(F)(F)F)cc1)C1CCCN(C(=O)Cn2cnnn2)C1 (configuration not stated) | -5.34
O=C(CCNc1ncccn1)Nc1ccc(Cn2cncn2)cc1 | 2.5
O=C(NCC1CC1)C1CCC2(CCN(C(=O)c3ccoc3)CC2)O1 (configuration not stated) | 4.97
O=S(=O)(c1cccc(F)c1)N1C[C@@H]2COC[C@]2(COCC2CC2)C1 | 12.5
COc1ccc(OC)c(NC(=O)N2CCCC2c2ccco2)c1 (configuration not stated) | -6.57
O=C(c1ccco1)N1CCC2(CCC(=O)N2Cc2cccc(F)c2)CC1 | 2.84
CC(C)C(=O)N1CCC2(CCCN(CCOc3ccccc3)C2)C1 (configuration not stated) | 6.71
CCN(CC)C(=O)CCn1ncc2c(Cl)cccc21 | 12.4
CS(=O)(=O)N1CCc2ccc(C(=O)N3CCn4ncnc4C3)cc21 | -7.79
CC1(C(=O)NC2CCCC2)CCCN(c2cnccn2)C1 (configuration not stated) | -5.81
Cc1cc2n(n1)[C@@H](C(F)(F)F)C[C@@H](C1CCN(C(=O)C3CC3)CC1)N2 | -41
CCn1ccc(C(=O)N2CCCC2(C)c2nc(C)cc(N(C)C)n2)n1 (configuration not stated) | -7.56
O=c1[nH]c(N2CCOCC2)nc2c1CN(Cc1cccnc1)CC2 | 12.3
Cc1cc(C2CCN(C(=O)c3cnn(C)c3)CC2)ccn1 | -17.8
CN1CCCC(c2cccc(CCC(N)=O)n2)C1 (configuration not stated) | 2.9
CN1CCCC[C@@H]2[C@H]1[C@@H](c1ccccc1)CCN2C(=O)c1ccncc1 | -13
Cc1cc(C)n(Cc2cccc(C(=O)N3CCOCC3(C)C)c2)n1 | -3.51
O=C(NCCNC(=O)C1CCN(CC(F)(F)F)CC1)c1ccoc1 | 5.09
CN(C)c1ccc(CNC(=O)Nc2ccc(S(=O)(=O)C(F)F)cc2)cc1 | 9.25
O=C(CCc1cc(Br)cs1)NCCCn1ccnc1 | 1.08
COc1ccc(CNCCc2cccc(C(N)=O)c2)cc1O | 8.42
CCSCc1ccnc(NC(=O)C2CCCO2)c1 (configuration not stated) | 5.39
COCCN1CCN(CC(=O)NC2(C#N)CCCC2)CC1C (configuration not stated) | 10.7

SMILES | cytotoxicity at 10 µM [%]
CC(C)OCCC(=O)NCC(O)c1c(F)cccc1F (configuration not stated) | -6.51
COC(=O)c1ccc(NC(C)c2ccc3c(c2)CC(=O)N3)nn1 (configuration not stated) | 3.82
CN1CCOC(CNC(=O)CCCc2ccccc2)C1 (configuration not stated) | -0.95
Cc1nc(CN2CCN(c3ccc(SC(C)C)nn3)CC2)cs1 | 5.71
CC(C)n1cnnc1CNC(=O)c1cnc2ccccc2n1 | 7.01
CCOc1ccc(Cl)c(C(=O)N2CCCC(c3cc(C)[nH]n3)C2)n1 (configuration not stated) | 8.83
COC(=O)c1ccc(N(C(=O)c2cccnc2C)C(C)C)c(C)c1 | -8.58
c1coc(-c2nc(CN3CCOC(Cn4cccn4)C3)cs2)c1 (configuration not stated) | -6.45
CC(C)c1cc(C(=O)N2CCOCC2CC(=O)c2ccco2)nn1C (configuration not stated) | 5.52
CNC(=O)COc1ccc(CNCc2cc(F)ccc2F)cc1 | 3.53
Cc1nc(-c2ccsc2)ccc1C(=O)N(C)CC(F)(F)F | -1.54
CCc1ncc2c(n1)CN(CCCOc1ccc(C#N)cc1)CC2 | 16.4
NCc1csc(CCc2ccccc2)n1 | -0.138
CC(c1nc(C2CC2)no1)N(C)Cc1ccc(C#N)cc1 (configuration not stated) | 4.15
COc1ccccc1CCNC(=O)CNC1CCc2nc(C)nn2C1 (configuration not stated) | -12.3
CN(CCC#N)C(=O)CN(C1CC1)C1CCc2ccccc21 (configuration not stated) | -4.74
COCCCn1ccc(NC(=O)NCCc2cccnc2)n1 | -0.996
CC(C)c1cccc(-n2cc(O)c(C(N)=O)n2)c1 | -5.93
CS(=O)(=O)CCNC(=O)N(Cc1ccoc1)C1CCCCC1 | 5.72
CCCNC(=O)C1CCN(CC(O)c2ccccc2C(F)(F)F)CC1 (configuration not stated) | 3.21
Cc1nc(C)c(COc2ccc(N(C)S(C)(=O)=O)cc2)s1 | 23.2
NC(=O)c1ccc(CNC2CCCSC2)cc1 (configuration not stated) | -9.44
O=C(Nc1ccnn1Cc1ccccc1Cl)C1CCS(=O)(=O)C1 (configuration not stated) | -3.95

SMILES | cytotoxicity at 10 µM [%]
CC(C(=O)N1CCc2sccc2C1)N1CCC(S(N)(=O)=O)CC1 (configuration not stated) | 9.26
Cn1cc(CCCNC(=O)NC2CCN(CC(F)(F)F)C2=O)cn1 (configuration not stated) | 6.51
c1cncc(-c2ccnn2CN2CCOCC2)c1 | 3.44
CCc1ccc(C(=O)NCc2ccnc(C)n2)cc1 | -4.91
CC(C)C(O)CNC(=O)Nc1cnn(C(C)C)c1 (configuration not stated) | 3.57
CCN(CC)C(=O)CCNC(=O)N1CCC(c2ccccc2)C1 (configuration not stated) | -3.26
CNC(=O)Nc1cc(-c2ccc(Br)cc2)nn1CCO | -1.35
O=C(NCCCNC(=O)c1cccc(O)c1)Nc1ccc(F)cc1F | -11
Cn1ccc(C(=O)N2CCC3(CC2)CC(Nc2cnccn2)CO3)n1 (configuration not stated) | 4.35
CN(C)CCOCC1CN(CCN(C)C)Cc2ccnn2C1 (configuration not stated) | 0.656
O=C(c1ccncc1)N1CCN2C[C@H](Oc3cccnc3)C[C@H]2C1 | 2.83
COc1cccc(CC(=O)N2CCc3ncnc(NC(C)C)c3CC2)c1 | 6.56
CNc1nccc(-c2cnc3sc(C)c(C)n3c2=O)n1 | -2.78
O=c1c(-c2ccnc(N3CCC[C@H]3CO)n2)cnc2sccn12 | -6.3
CCOC(=O)CNc1nc(COC)nc2c1cnn2C | 9
COCCCN1CC2(CCCN(c3ncnc4[nH]cnc34)C2)CCC1=O (configuration not stated) | -2.95
Cc1csc(CN(C)CCOc2ccccc2)n1 | -3.18
COCCN(Cc1nccs1)C(=O)c1cc(-c2ccc(C)s2)n[nH]1 | -8.84
O=C(c1cc(=O)[nH][nH]1)N1CCCC2(CCC(=O)N(C3CCCC3)C2)C1 (configuration not stated) | 0.988
Cc1ccc([C@@H]2CN(C(=O)c3cc(C)n[nH]3)C[C@H]2NC(=O)C2CC2)cc1 | -7.77
CCC(CO)NC(=O)c1cc(COc2ccc(OC)cc2Cl)[nH]n1 (configuration not stated) | 2.2
Cc1cc(C(=O)N2CCN(C(=O)CC(C)C)[C@@H]3CS(=O)(=O)C[C@@H]32)no1 | -5.45
O=C(c1ccc(-c2cc[nH]n2)cc1)N1CC[C@H](CO)[C@H](O)C1 | 4.52

SMILES | cytotoxicity at 10 µM [%]
CCn1ncnc1CN(C/C=C/c1ccccc1)CCOC | 4.3
COCC(=O)N1CCCC(COc2ccccc2C)C1 (configuration not stated) | 2.06
O=C(c1coc(COc2ccccc2F)n1)N1CCCO1 | 6.29
CCn1nc(C)c(NC(=O)CN2CCN(C(C)=O)CC2)c1C | -6.67
CN(Cc1ccccc1)C1(C(=O)NC(CO)CO)Cc2ccccc2C1 | 2.59
COc1cccc(CC2CN(C3CC(C)(C)NC(C)(C)C3)CCO2)c1 (configuration not stated) | -91.7
CC(=O)NCC1CCC2(CCN(c3ncc(C)cn3)CC2)O1 (configuration not stated) | -3.09
CCC(NC(=O)COC)c1ccccc1OCC(=O)N1CCCC1 (configuration not stated) | -6.39
CCN(Cc1ccc2c(c1)OCCO2)C(=O)c1ccc(C)[nH]c1=O | -4.6
CC(C)c1ccc(OCCC(=O)N2CCCN(C(N)=O)CC2)cc1 | -15.5
CC1CCCN(C(=O)CNC(=O)c2ccoc2)C1 (configuration not stated) | -0.775
CN(Cc1ccc(F)cc1)C(=O)CN1CCOC(Cn2cccn2)C1 (configuration not stated) | 2.2
CCn1ccnc1CN1CCCN(C(=O)c2cnc(C)cn2)CC1 | -12.3
Cc1nc(CN2CCCN(C(=O)c3c(C)oc(C)c3C)CC2)cs1 | -14
Cc1nc(C)c(CN2CCOC(CN(C)c3cccnn3)C2)s1 (configuration not stated) | -7.16
CCOCC(O)CN1CCN(C(=O)c2cccc3[nH]ncc23)CC1 (configuration not stated) | -12.8
COc1ccc(Cl)cc1C(=O)N(C)Cc1cc(C)on1 | -22.9
O=C(CN1CCN(c2ccc3nncn3n2)CC1)NC1CCCCC1 | -12.6
Cc1noc(C2CCN(C(=O)CCNc3ncccn3)CC2)n1 | -6.38
Cc1ccc(SCC(=O)NS(=O)(=O)c2ccc3c(c2)OCCO3)cc1 | -22.1
Cc1cc(C)n(CC2CCCN2C(=O)CCCc2ccccn2)n1 (configuration not stated) | -0.395
O=C(Cc1ccc2c(c1)CCO2)N1CCN(c2cnccn2)CC1 | -11.3
COc1ccccc1OCCN1CCCC(c2cc(C(N)=O)[nH]n2)C1 (configuration not stated) | 3.71

SMILES | cytotoxicity at 10 µM [%]
COc1ccnc(N2CCN(C(=O)Cc3ccc(C)s3)CC2)n1 | 0.818
Cc1ccccc1CN(C)Cc1nc2c(cnn2C)c(=O)[nH]1 | 2.51
CNC(=O)[C@@H]1CN(C(=O)CCOC)C[C@H]1c1ccnc(N2CCCC2)n1 | -3.43
Nc1ccc(-c2cnc(C3CCCN3)cn2)cn1 (configuration not stated) | 2.19
C[C@@H](NC(=O)c1ccc(Cl)cc1)c1onc(-c2cccnc2)c1C(=O)O | -1.6
O=C1CC2(CCCNC2)C(=O)N1Cc1cccc(Cl)c1 (configuration not stated) | -1.19
CCC(C)(N)c1nc(C(C)C)cc(=O)[nH]1 (configuration not stated) | 14
CC(C)(N)c1nc(C(F)F)cc(=O)[nH]1 | 11.9
CCN1C(=O)C(c2ccccc2)CC12CCN(Cc1cccnc1)CC2 (configuration not stated) | 4.65
COCC(=O)Nc1ccc2c(c1)C1(CCOCC1)CN2CCF | -99.6
O=S(=O)(C1CC1)N1CCCn2cnc(COc3cccnc3)c2C1 | 1.4
COCCN1C[C@@H](c2ccccc2)[C@@]2(CCN(CC(=O)N(C)C)C2=O)C1 | 3.11
CN(C)CC(=O)N1CCCC2(CCN(c3ccccc3)C2=O)C1 (configuration not stated) | -1.24
CC(C)N1CCC(N2CCC(C(=O)N(C)C)CC2)CC1 | 4.71
COCCN1CCc2c(c(COc3cccnc3)nn2C)C1 | -113
CC(C)(CN)NS(=O)(=O)c1c(F)cccc1F | -8.89
CCc1c(C)[nH]c(C2(N)CCCCC2)nc1=O | -3.47
Cc1nn(C)cc1CN1C[C@H]2CC[C@@H](C1)N(Cc1c(C)noc1C)C2=O | 5.9
COC(=O)Cn1c(=O)[nH]c2cn(-c3ccccc3)c(=O)n21 | 21.6
Cc1cc2cccc(NC(=O)N3CC[C@H]4CC[C@@H](C3)N4C)c2o1 | 7.89
